The record followed here is ChEMBL document CHEMBL1135750, “Phenoxyphenyl sulfone N-formylhydroxylamines (retrohydroxamates) as potent, selective, orally bioavailable matrix metalloproteinase inhibitors” (J Med Chem, 2002).

The structures appear in SMILES notation. A value given as a limit tells only on which side of the number the result lay.

Series [1] addresses T1, Matrilysin (Homo sapiens, UniProt P09237).
T1 sequence (P09237 whole entry): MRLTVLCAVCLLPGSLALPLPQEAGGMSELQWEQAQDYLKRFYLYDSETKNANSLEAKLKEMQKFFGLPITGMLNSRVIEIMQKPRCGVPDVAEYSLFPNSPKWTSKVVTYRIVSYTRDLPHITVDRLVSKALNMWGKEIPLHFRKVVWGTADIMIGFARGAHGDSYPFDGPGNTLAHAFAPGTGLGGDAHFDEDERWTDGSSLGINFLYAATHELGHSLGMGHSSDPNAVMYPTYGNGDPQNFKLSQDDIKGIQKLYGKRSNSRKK
Description: Inhibition of Matrix metalloprotease-7 (MMP-7) in fluorimetric assay.

The target of series [2] is T2, Interstitial collagenase (Homo sapiens, UniProt P03956).
T2 sequence (P03956 whole entry): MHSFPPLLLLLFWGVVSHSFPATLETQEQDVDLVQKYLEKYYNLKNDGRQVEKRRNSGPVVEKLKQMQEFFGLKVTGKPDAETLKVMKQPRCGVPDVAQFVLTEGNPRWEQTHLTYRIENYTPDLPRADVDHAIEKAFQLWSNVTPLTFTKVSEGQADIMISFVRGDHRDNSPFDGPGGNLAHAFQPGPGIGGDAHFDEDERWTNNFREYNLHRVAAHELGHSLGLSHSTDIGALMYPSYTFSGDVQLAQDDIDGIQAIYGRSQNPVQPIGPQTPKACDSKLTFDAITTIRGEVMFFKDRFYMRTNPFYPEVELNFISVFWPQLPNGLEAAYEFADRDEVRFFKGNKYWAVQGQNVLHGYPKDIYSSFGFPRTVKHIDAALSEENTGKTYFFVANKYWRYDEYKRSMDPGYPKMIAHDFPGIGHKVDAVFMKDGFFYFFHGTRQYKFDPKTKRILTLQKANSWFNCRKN
Description: In vitro selective inhibition against matrix metalloprotease-1 (MMP-1) using a fluorimetric assay.

Series [3] relates to THP-1. Description: Selective inhibition of the cellular TNF alpha release from LPS-stimulated THP-1 cells. The following applies: Homo sapiens. Format: functional, cell-based.
The target of series [4] is Neutrophil collagenase (Homo sapiens, UniProt P22894). Description: Inhibition of Matrix metalloprotease-8 (MMP-8) in fluorimetric assay.
Sequence of Neutrophil collagenase (P22894 whole entry): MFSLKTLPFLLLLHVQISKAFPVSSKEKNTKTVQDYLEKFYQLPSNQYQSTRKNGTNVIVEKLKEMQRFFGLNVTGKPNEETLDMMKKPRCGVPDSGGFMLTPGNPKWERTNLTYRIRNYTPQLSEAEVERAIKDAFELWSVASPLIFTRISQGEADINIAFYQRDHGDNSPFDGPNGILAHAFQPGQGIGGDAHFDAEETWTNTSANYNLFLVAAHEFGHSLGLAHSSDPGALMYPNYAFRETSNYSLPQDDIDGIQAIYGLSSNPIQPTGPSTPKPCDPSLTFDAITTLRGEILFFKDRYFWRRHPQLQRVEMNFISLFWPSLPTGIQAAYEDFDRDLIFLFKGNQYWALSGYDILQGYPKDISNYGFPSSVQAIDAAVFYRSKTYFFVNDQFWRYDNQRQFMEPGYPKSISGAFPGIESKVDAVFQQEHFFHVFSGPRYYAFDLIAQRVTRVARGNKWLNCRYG
Series [5] addresses Collagenase 3 (Homo sapiens, UniProt P45452).
For series [6], the target named is Stromelysin-1 (Homo sapiens, UniProt P08254). Nature of the series: Inhibition of Matrix metalloprotease-3 (MMP-3) in fluorimetric assay.
Sequence of Stromelysin-1 (P08254 whole entry): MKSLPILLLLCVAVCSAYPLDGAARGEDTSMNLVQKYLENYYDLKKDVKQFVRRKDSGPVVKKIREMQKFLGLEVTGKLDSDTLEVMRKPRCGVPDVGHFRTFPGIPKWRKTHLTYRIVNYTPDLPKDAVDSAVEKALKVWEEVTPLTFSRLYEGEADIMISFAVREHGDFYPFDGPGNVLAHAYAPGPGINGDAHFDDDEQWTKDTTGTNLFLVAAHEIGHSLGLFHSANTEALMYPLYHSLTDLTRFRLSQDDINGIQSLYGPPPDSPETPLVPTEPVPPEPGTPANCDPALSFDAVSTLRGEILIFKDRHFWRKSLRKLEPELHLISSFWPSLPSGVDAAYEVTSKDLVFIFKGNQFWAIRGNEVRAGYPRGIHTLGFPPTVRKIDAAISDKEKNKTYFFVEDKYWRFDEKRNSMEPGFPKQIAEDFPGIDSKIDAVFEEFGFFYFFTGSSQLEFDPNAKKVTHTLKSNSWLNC
In series [7] the target is Matrix metalloproteinase-9 (Homo sapiens, UniProt P14780). Nature of the series: In vitro selective inhibition against Matrix metalloprotease-9 (MMP-9) using fluorimetric assay.
Sequence of Matrix metalloproteinase-9 (P14780 whole entry): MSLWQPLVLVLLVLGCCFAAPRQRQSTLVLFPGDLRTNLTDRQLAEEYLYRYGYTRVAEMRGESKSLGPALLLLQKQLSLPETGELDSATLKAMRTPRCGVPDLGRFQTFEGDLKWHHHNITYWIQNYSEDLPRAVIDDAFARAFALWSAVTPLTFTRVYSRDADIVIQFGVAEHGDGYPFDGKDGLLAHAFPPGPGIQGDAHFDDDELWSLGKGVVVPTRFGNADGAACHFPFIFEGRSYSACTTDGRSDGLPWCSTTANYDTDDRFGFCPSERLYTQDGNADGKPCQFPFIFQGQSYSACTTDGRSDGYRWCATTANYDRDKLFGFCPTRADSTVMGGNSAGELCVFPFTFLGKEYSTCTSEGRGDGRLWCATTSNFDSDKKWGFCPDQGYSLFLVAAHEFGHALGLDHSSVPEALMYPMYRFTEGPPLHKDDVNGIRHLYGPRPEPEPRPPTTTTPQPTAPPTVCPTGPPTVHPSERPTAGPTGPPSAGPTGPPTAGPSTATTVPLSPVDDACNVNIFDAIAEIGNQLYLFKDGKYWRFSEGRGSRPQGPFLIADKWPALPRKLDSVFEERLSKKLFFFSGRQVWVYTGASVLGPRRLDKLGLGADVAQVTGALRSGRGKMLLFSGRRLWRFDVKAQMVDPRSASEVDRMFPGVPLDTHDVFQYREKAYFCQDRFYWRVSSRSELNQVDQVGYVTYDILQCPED
Series [8] addresses 72 kDa type IV collagenase (Homo sapiens, UniProt P08253). Nature of the series: In vitro selective inhibition against matrix metalloprotease-2 (MMP-2) using fluorimetric assay.
Series [9] is described as follows: Area under the curve (AUC) after 3 mg/kg peroral administration in cynomolgus monkey. The format is ADME, organism-based, Macaca fascicularis. Also on record: dose 3 mg/kg, route oral. Conditions: in vivo, po. A digest of the protocol:
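Single oral dose of 3 mpk in cynomolgus monkeys, two animals per compound. Oral exposure is reported as AUC in μM·h.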

A short description of series [10]: Half life measured as t1/2 in hours after iv administration in cynomolgus monkey. The following applies: in vivo. The format is ADME, organism-based, Macaca fascicularis.
Series [11] in a line: AUC in monkey. Format: ADME. Further details: concentration or dose not given beside the values. The following applies: simiiformes, plasma.

Sequence of 72 kDa type IV collagenase (P08253 whole entry): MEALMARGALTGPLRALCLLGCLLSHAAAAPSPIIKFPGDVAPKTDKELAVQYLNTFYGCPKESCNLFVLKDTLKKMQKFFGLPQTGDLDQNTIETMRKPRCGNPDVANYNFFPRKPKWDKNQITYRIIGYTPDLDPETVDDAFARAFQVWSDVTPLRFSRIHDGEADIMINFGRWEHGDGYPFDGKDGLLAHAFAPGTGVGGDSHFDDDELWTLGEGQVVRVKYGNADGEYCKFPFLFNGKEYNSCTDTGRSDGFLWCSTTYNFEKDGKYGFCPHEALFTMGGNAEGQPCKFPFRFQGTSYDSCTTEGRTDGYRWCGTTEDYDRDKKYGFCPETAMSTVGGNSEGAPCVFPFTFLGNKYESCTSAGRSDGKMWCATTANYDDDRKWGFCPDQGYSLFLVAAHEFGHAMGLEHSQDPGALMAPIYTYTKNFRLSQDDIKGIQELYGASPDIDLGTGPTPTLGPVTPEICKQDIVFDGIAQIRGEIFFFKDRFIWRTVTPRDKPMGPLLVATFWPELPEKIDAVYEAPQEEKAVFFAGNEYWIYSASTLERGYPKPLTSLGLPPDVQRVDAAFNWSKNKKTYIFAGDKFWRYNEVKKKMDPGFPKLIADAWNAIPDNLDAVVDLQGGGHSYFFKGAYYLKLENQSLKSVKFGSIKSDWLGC

The IC50 is the concentration at which inhibition is half-maximal. With `CC1(C)OC[C@H]([C@@H](CS(=O)(=O)c2ccc(Oc3ccc(OC(F)(F)F)cc3)cc2)N(O)C=O)O1` (stereo in doubt), the IC50 in series [1] is 11000 nM; in series [2], 8900 nM; in series [3], more than 50000 nM; in [4], 5 nM; in series [5], 3.3 nM; in series [6], 12 nM. For the same compound, the IC50 in [7] came out at 0.5 nM; in series [8] it was 0.78 nM.
The compound `CNC(=O)[C@@H](NC(=O)[C@H](CC(C)C)[C@H](O)C(=O)NO)C(C)(C)C` returned an IC50 in series [3] of 2100 nM.
Take `CC1(C)SCCN(S(=O)(=O)c2ccc(Oc3ccncc3)cc2)[C@H]1C(=O)NO` [PRINOMASTAT]: the IC50 in [1] was 72 nM; in series [3], 8600 nM; in [4], 0.54 nM.
The term AUC denotes the area under the concentration-time curve, a measure of exposure. Take `O=CN(O)C(CS(=O)(=O)c1ccc(Oc2ccc(OC(F)(F)F)cc2)cc1)C1CCC2(CC1)OCCO2` (stereo unspecified): the results for the IC50 in series [2], in series [7] and in [8] were more than 50000 nM, 2 nM and 0.42 nM, respectively. The AUC in series [9] worked out at 28 µM·h.
By half-life is commonly meant the time in which the quantity being followed falls by half. In series [10], `CC1(C)NC(=O)N(CC(CS(=O)(=O)c2ccc(Oc3ccc(Cl)cc3)cc2)N(O)C=O)C1=O` (stereo unspecified) had a half-life of 5.6 h. In addition, the IC50 came to 90 nM in series [2], 0.96 nM in series [7] and 0.32 nM in series [8]. For the same compound, the AUC in series [11] was found to be 17 µM·h.
On the same counts, the results for `O=CN(O)C(CCN1CCOCC1)CS(=O)(=O)c1ccc(Oc2ccc(OC(F)(F)F)cc2)cc1` (stereo unspecified) are 1.4 h, more than 50000 nM, 1.7 nM, 0.57 nM and 10 µM·h.
On the same counts, the results for `CN1C(=O)N(CC(CS(=O)(=O)c2ccc(Oc3ccc(Cl)cc3)cc2)N(O)C=O)C(=O)C1(C)C` (stereo unspecified) are 11.7 h, 280 nM, 1.4 nM, 0.72 nM and 13 µM·h.
